Source: paper PMC7709506 (ESMO Open, 2020)

Experiment: Safety and tolerability
Format: in vivo, human
How it was run: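 Open-label multicentre phase I/IIa trial in adults with advanced or metastatic solid tumours. Part 1 used 3+3 oral capsule escalation at 50–800 mg/day to define DLT and MTD. Part 2 gave tablets. Treatment continued until progression, intolerable AE or study end, with dose decisions by a safety monitoring board. AEs of special interest were monitored. The safety population was all dosed patients, summarised by dose level.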

[1] = 30 patients treated with 400 mg/day

Structure (SMILES): Cn1cc(-c2ccc3c(c2)ncn3-c2cc(NS(=O)(=O)C3CC3)cc(-c3ccc(F)cc3F)c2)cn1 [ODM-203]
- Hyperbilirubinaemia [1]: 36.7%
- increased blood bilirubin [1]: 50.0%
- Alopecia (Grade 3–5, all doses (n=84)): 1 (1.2) n (%)
- Arthralgia (Grade 3–5, all doses (n=84)): 2 (2.4) n (%)
- Asthenia (Grade 3–5, all doses (n=84)): 2 (2.4) n (%)
- Blood bilirubin increased (Grade 3–5, all doses (n=84)): 20 (23.8) n (%)
- Conjugated bilirubin increased (Grade 3–5, all doses (n=84)): 0 n (%)
- Decreased appetite (Grade 3–5, all doses (n=84)): 0 n (%)
- Diarrhoea (Grade 3–5, all doses (n=84)): 5 (6.0) n (%)
- Dry mouth (Grade 3–5, all doses (n=84)): 0 n (%)
- Dry skin (Grade 3–5, all doses (n=84)): 0 n (%)
- Dysgeusia (Grade 3–5, all doses (n=84)): 0 n (%)
- Epistaxis (Grade 3–5, all doses (n=84)): 0 n (%)
- Fatigue (Grade 3–5, all doses (n=84)): 5 (6.0) n (%)
- Hyperbilirubinaemia (Grade 3–5, all doses (n=84)): 16 (19.0) n (%)
- Hyperphosphataemia (Grade 3–5, all doses (n=84)): 0 n (%)
- Hypertension (Grade 3–5, all doses (n=84)): 3 (3.6) n (%)
- Jaundice (Grade 3–5, all doses (n=84)): 2 (2.4) n (%)
- Mucosal inflammation (Grade 3–5, all doses (n=84)): 0 n (%)
- Myalgia (Grade 3–5, all doses (n=84)): 2 (2.4) n (%)
- Nasal dryness (Grade 3–5, all doses (n=84)): 0 n (%)
- Nausea (Grade 3–5, all doses (n=84)): 0 n (%)
- Onycholysis (Grade 3–5, all doses (n=84)): 1 (1.2) n (%)
- Palmar-plantar eryrthodysaestesia (Grade 3–5, all doses (n=84)): 4 (4.8) n (%)
- Stomatitis (Grade 3–5, all doses (n=84)): 3 (3.6) n (%)
- Vomiting (Grade 3–5, all doses (n=84)): 0 n (%)
- Weight decreased (Grade 3–5, all doses (n=84)): 1 (1.2) n (%)
- dose reduction due to arthralgia (N=84): 2 patients
- dose reduction due to increased blood bilirubin (N=84): 2 patients
- dose reduction due to palmar-plantar erythrodysesthesia syndrome (N=84): 3 patients
- treatment interruption due to hyperbilirubinaemia (N=84): 8 patients
- treatment interruption due to increase in blood bilirubin (N=84): 16 patients
- AE leading to death (Total (N=84)): 7 (8.3) n (%)
- AE leading to discontinuation (Total (N=84)): 30 (35.7) n (%)
- AE leading to dose reduction (Total (N=84)): 9 (10.7) n (%)
- AE leading to treatment interruption (Total (N=84)): 61 (72.6) n (%)
- Alopecia (Total (N=84)): 26 (31.0) n (%)
- Any AE (Total (N=84)): 84 (100) n (%)
- Arthralgia (Total (N=84)): 28 (33.3) n (%)
- Asthenia (Total (N=84)): 25 (29.8) n (%)
- Blood bilirubin increased (Total (N=84)): 36 (42.9) n (%)
- Conjugated bilirubin increased (Total (N=84)): 11 (13.1) n (%)
- Decreased appetite (Total (N=84)): 25 (29.8) n (%)
- Diarrhoea (Total (N=84)): 42 (50.0) n (%)
- Dry mouth (Total (N=84)): 29 (34.5) n (%)
- Dry skin (Total (N=84)): 10 (11.9) n (%)
- Dysgeusia (Total (N=84)): 20 (23.8) n (%)
- Epistaxis (Total (N=84)): 28 (33.3) n (%)
- Fatigue (Total (N=84)): 23 (27.4) n (%)
- Hyperbilirubinaemia (Total (N=84)): 28 (33.3) n (%)
- Hyperphosphataemia (Total (N=84)): 20 (23.8) n (%)
- Hypertension (Total (N=84)): 14 (16.7) n (%)
- Jaundice (Total (N=84)): 27 (32.1) n (%)
- Mucosal inflammation (Total (N=84)): 10 (11.9) n (%)
- Myalgia (Total (N=84)): 11 (13.1) n (%)
- Nasal dryness (Total (N=84)): 13 (15.5) n (%)
- Nausea (Total (N=84)): 11 (13.1) n (%)
- Onycholysis (Total (N=84)): 11 (13.1) n (%)
- Palmar-plantar eryrthodysaestesia (Total (N=84)): 30 (35.7) n (%)
- Related AE (Total (N=84)): 82 (97.6) n (%)
- Related SAEs (Total (N=84)): 14 (16.7) n (%)
- Stomatitis (Total (N=84)): 34 (40.5) n (%)
- Vomiting (Total (N=84)): 9 (10.7) n (%)
- Weight decreased (Total (N=84)): 19 (22.6) n (%)
- patients with at least one AE during treatment (all doses, N=84): 84 patients
- AE leading to death (capsule 100 mg (n=1)): 0 n (%)
- AE leading to discontinuation (capsule 100 mg (n=1)): 0 n (%)
- AE leading to dose reduction (capsule 100 mg (n=1)): 0 n (%)
- AE leading to treatment interruption (capsule 100 mg (n=1)): 1 (100) n (%)
- Alopecia (capsule 100 mg (n=1)): 0 n (%)
- Any AE (capsule 100 mg (n=1)): 1 (100) n (%)
- Arthralgia (capsule 100 mg (n=1)): 0 n (%)
- Asthenia (capsule 100 mg (n=1)): 0 n (%)
- Blood bilirubin increased (capsule 100 mg (n=1)): 0 n (%)
- Conjugated bilirubin increased (capsule 100 mg (n=1)): 0 n (%)
- Decreased appetite (capsule 100 mg (n=1)): 0 n (%)
- Diarrhoea (capsule 100 mg (n=1)): 0 n (%)
- Dry mouth (capsule 100 mg (n=1)): 0 n (%)
- Dry skin (capsule 100 mg (n=1)): 0 n (%)
- Dysgeusia (capsule 100 mg (n=1)): 0 n (%)
- Epistaxis (capsule 100 mg (n=1)): 0 n (%)
- Fatigue (capsule 100 mg (n=1)): 0 n (%)
- Hyperbilirubinaemia (capsule 100 mg (n=1)): 0 n (%)
- Hyperphosphataemia (capsule 100 mg (n=1)): 0 n (%)
- Hypertension (capsule 100 mg (n=1)): 0 n (%)
- Jaundice (capsule 100 mg (n=1)): 0 n (%)
- Mucosal inflammation (capsule 100 mg (n=1)): 0 n (%)
- Myalgia (capsule 100 mg (n=1)): 0 n (%)
- Nasal dryness (capsule 100 mg (n=1)): 0 n (%)
- Nausea (capsule 100 mg (n=1)): 0 n (%)
- Onycholysis (capsule 100 mg (n=1)): 0 n (%)
- Palmar-plantar eryrthodysaestesia (capsule 100 mg (n=1)): 0 n (%)
- Related AE (capsule 100 mg (n=1)): 1 (100) n (%)
- Related SAEs (capsule 100 mg (n=1)): 0 n (%)
- Stomatitis (capsule 100 mg (n=1)): 0 n (%)
- Vomiting (capsule 100 mg (n=1)): 0 n (%)
- Weight decreased (capsule 100 mg (n=1)): 0 n (%)
- AE leading to death (capsule 200 mg (n=3)): 0 n (%)
- AE leading to discontinuation (capsule 200 mg (n=3)): 0 n (%)
- AE leading to dose reduction (capsule 200 mg (n=3)): 0 n (%)
- AE leading to treatment interruption (capsule 200 mg (n=3)): 0 n (%)
- Alopecia (capsule 200 mg (n=3)): 0 n (%)
- Any AE (capsule 200 mg (n=3)): 3 (100) n (%)
- Arthralgia (capsule 200 mg (n=3)): 0 n (%)
- Asthenia (capsule 200 mg (n=3)): 1 (33.3) n (%)
- Blood bilirubin increased (capsule 200 mg (n=3)): 0 n (%)
- Conjugated bilirubin increased (capsule 200 mg (n=3)): 0 n (%)
- Decreased appetite (capsule 200 mg (n=3)): 0 n (%)
- Diarrhoea (capsule 200 mg (n=3)): 0 n (%)
- Dry mouth (capsule 200 mg (n=3)): 0 n (%)
- Dry skin (capsule 200 mg (n=3)): 0 n (%)
- Dysgeusia (capsule 200 mg (n=3)): 0 n (%)
- Epistaxis (capsule 200 mg (n=3)): 1 (33.3) n (%)
- Fatigue (capsule 200 mg (n=3)): 0 n (%)
- Hyperbilirubinaemia (capsule 200 mg (n=3)): 0 n (%)
- Hyperphosphataemia (capsule 200 mg (n=3)): 0 n (%)
- Hypertension (capsule 200 mg (n=3)): 0 n (%)
- Jaundice (capsule 200 mg (n=3)): 0 n (%)
- Mucosal inflammation (capsule 200 mg (n=3)): 0 n (%)
- Myalgia (capsule 200 mg (n=3)): 0 n (%)
- Nasal dryness (capsule 200 mg (n=3)): 0 n (%)
- Nausea (capsule 200 mg (n=3)): 0 n (%)
- Onycholysis (capsule 200 mg (n=3)): 0 n (%)
- Palmar-plantar eryrthodysaestesia (capsule 200 mg (n=3)): 0 n (%)
- Related AE (capsule 200 mg (n=3)): 2 (66.7) n (%)
- Related SAEs (capsule 200 mg (n=3)): 0 n (%)
- Stomatitis (capsule 200 mg (n=3)): 0 n (%)
- Vomiting (capsule 200 mg (n=3)): 0 n (%)
- Weight decreased (capsule 200 mg (n=3)): 0 n (%)
- AE leading to death (capsule 400 mg (n=7)): 0 n (%)
- AE leading to discontinuation (capsule 400 mg (n=7)): 1 (14.3) n (%)
- AE leading to dose reduction (capsule 400 mg (n=7)): 1 (14.3) n (%)
- AE leading to treatment interruption (capsule 400 mg (n=7)): 4 (57.1) n (%)
- Alopecia (capsule 400 mg (n=7)): 1 (14.3) n (%)
- Any AE (capsule 400 mg (n=7)): 7 (100) n (%)
- Arthralgia (capsule 400 mg (n=7)): 1 (14.3) n (%)
- Asthenia (capsule 400 mg (n=7)): 1 (14.3) n (%)
- Blood bilirubin increased (capsule 400 mg (n=7)): 3 (42.9) n (%)
- Conjugated bilirubin increased (capsule 400 mg (n=7)): 0 n (%)
- Decreased appetite (capsule 400 mg (n=7)): 1 (14.3) n (%)
- Diarrhoea (capsule 400 mg (n=7)): 1 (14.3) n (%)
- Dry mouth (capsule 400 mg (n=7)): 1 (14.3) n (%)
- Dry skin (capsule 400 mg (n=7)): 0 n (%)
- Dysgeusia (capsule 400 mg (n=7)): 2 (28.6) n (%)
- Epistaxis (capsule 400 mg (n=7)): 1 (14.3) n (%)
- Fatigue (capsule 400 mg (n=7)): 1 (14.3) n (%)
- Hyperbilirubinaemia (capsule 400 mg (n=7)): 2 (28.6) n (%)
- Hyperphosphataemia (capsule 400 mg (n=7)): 2 (28.6) n (%)
- Hypertension (capsule 400 mg (n=7)): 0 n (%)
- Jaundice (capsule 400 mg (n=7)): 3 (42.9) n (%)
- Mucosal inflammation (capsule 400 mg (n=7)): 1 (14.3) n (%)
- Myalgia (capsule 400 mg (n=7)): 1 (14.3) n (%)
- Nasal dryness (capsule 400 mg (n=7)): 1 (14.3) n (%)
- Nausea (capsule 400 mg (n=7)): 0 n (%)
- Onycholysis (capsule 400 mg (n=7)): 0 n (%)
- Palmar-plantar eryrthodysaestesia (capsule 400 mg (n=7)): 2 (28.6) n (%)
- Related AE (capsule 400 mg (n=7)): 7 (100) n (%)
- Related SAEs (capsule 400 mg (n=7)): 0 n (%)
- Stomatitis (capsule 400 mg (n=7)): 1 (14.3) n (%)
- Vomiting (capsule 400 mg (n=7)): 1 (14.3) n (%)
- Weight decreased (capsule 400 mg (n=7)): 1 (14.3) n (%)
- AE leading to death (capsule 600 mg (n=30)): 2 (6.7) n (%)
- AE leading to discontinuation (capsule 600 mg (n=30)): 17 (56.7) n (%)
- AE leading to dose reduction (capsule 600 mg (n=30)): 1 (3.3) n (%)
- AE leading to treatment interruption (capsule 600 mg (n=30)): 22 (73.3) n (%)
- Alopecia (capsule 600 mg (n=30)): 8 (26.7) n (%)
- Any AE (capsule 600 mg (n=30)): 30 (100) n (%)
- Arthralgia (capsule 600 mg (n=30)): 11 (36.7) n (%)
- Asthenia (capsule 600 mg (n=30)): 8 (26.7) n (%)
- Blood bilirubin increased (capsule 600 mg (n=30)): 13 (43.3) n (%)
- Conjugated bilirubin increased (capsule 600 mg (n=30)): 3 (10.0) n (%)
